Test results: ChEMBL document CHEMBL4422612, “Small Molecule Inhibitor that Stabilizes the Autoinhibited Conformation of the Oncogenic Tyrosine Phosphatase SHP2” (J Med Chem, 2019)
Substitutions are numbered along the chain they refer to. Active and inactive are the calls of the source. The calls are words filed in the database; no cut-off is given here.

Experiments:
[1] = target: T1, Tyrosine-protein phosphatase non-receptor type 11 (Homo sapiens) (UniProt Q06124); assay: Mixed type inhibition of human wild-type full length SHP2 assessed as substrate [Et] at 20 uM using H-Glu-Phe-pTyr-Ala-Glu-Val-Gly-Arg-Ser-Pro-Pro-Asp-Pro-Ala-Lys as substrate by Lineweaver-Burk plot analysis (reference value: 0.029 uM)
T1 sequence (whole entry): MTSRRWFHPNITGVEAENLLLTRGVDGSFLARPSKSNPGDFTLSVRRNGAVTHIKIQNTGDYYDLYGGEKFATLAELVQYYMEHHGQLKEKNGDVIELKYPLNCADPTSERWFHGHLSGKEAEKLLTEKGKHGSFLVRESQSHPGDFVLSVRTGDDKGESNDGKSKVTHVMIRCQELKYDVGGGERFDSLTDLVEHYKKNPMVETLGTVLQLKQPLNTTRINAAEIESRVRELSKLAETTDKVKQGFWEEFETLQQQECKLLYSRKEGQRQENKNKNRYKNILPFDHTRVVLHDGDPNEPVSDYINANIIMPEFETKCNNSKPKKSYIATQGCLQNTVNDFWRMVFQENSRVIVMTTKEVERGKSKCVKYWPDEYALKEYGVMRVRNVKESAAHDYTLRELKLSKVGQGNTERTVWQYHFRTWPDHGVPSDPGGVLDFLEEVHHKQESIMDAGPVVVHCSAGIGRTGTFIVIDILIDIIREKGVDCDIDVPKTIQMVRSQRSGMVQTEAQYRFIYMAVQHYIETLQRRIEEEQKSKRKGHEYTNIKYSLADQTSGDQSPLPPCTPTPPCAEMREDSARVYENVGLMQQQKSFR

[2] = target: T1, Tyrosine-protein phosphatase non-receptor type 11 (Homo sapiens); assay: Binding affinity to His-tagged SHP2 (unknown origin) assessed as melting temperature at 10 uM measured every 50 secs by thermal shift assay (reference value: 43.5 +/- 0.95 degC)
[3] = target: T2, Tyrosine-protein phosphatase non-receptor type 11 (Mus musculus) (UniProt P35235); assay: Inhibition of SHP2 in mouse Ba/F3 cells assessed as reduction in IL3-stimulated ERK phosphorylation pretreated for 4 hrs followed by IL3 stimulation and measured after 5 to 60 mins by Western blot analysis; format: cell-based
T2 sequence (whole entry): T1 sequence (whole entry) with M450V, A550V, K590R
Procedure, shortened: (§1)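 Ba/F3 cells starved overnight in serum- and cytokine-free RPMI1640. Treated with 20 µM compound for 4 h, then IL-3 (2 ng/mL) for the indicated times. RIPA lysates (50 µg) immunoblotted for p-Erk, p-Akt, p-Jak2 and p-Stat5, then reprobed for total proteins. Representative of three experiments.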

[4] = target: T2, Tyrosine-protein phosphatase non-receptor type 11 (Mus musculus); assay: Inhibition of SHP2 in mouse Ba/F3 cells assessed as reduction in IL3-stimulated STAT5 phosphorylation pretreated for 4 hrs followed by IL3 stimulation and measured after 5 to 60 mins by Western blot analysis; format: cell-based; procedure, shortened: as §1
NCI-H661 = assay: Induction of cell cycle arrest in human NCI-H661 cells at 10 to 20 uM after 24 hrs by propidium iodide-staining based FACS analysis; format: functional
Procedure, shortened: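 H661 cells treated with 0, 10 or 20 µM for 24 h; cell cycle profile by propidium iodide staining and FACS. Profiles are representative of three independent experiments.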

[5] = target: T1, Tyrosine-protein phosphatase non-receptor type 11 (Homo sapiens); assay: Inhibition of wild type recombinant human SHP2 at 50 uM using H-Glu-Phe-pTyr-Ala-Glu-Val-Gly-Arg-Ser-Pro-Pro-Asp-Pro-Ala-Lys as substrate preincubated for 30 mins followed by substrate addition and measured after 30 mins by Malachite Green-reagent based assay
Procedure, shortened: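 Full-length SHP2 or SHP1 (0.1 µg) preincubated with compound 30 min at room temperature in 25 mM Tris-HCl pH 7.4, 50 mM NaCl, 5 mM DTT, 2.5 mM EDTA. Phospho-peptide substrate added to 50 µM final; 30 min at 30 °C. Released phosphate read by Malachite Green at OD620. IC50 from six concentrations; three experiments.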

[6] = target: T1, Tyrosine-protein phosphatase non-receptor type 11 (Homo sapiens); assay: Ratio of IC50 for inhibition of recombinant full length human GST-tagged SHP2 PTP domain using pNPP as substrate pre-incubated for 15 mins before pNPP substrate addition and measured after 15 mins to IC50 for inhibition of wild type recombinant human SHP2 using H-Glu-Phe-pTyr-Ala-Glu-Val-Gly-Arg-Ser-Pro-Pro-Asp-Pro-Ala-Lys as substrate preincubated for 30 mins followed by substrate addition and measured after 30 mins by Malachite Green-reagent based assay
[7] = target: T2, Tyrosine-protein phosphatase non-receptor type 11 (Mus musculus); assay: Inhibition of PTPN11 in PTPN11-expressing mouse embryonic fibroblasts assessed as inhibition of cell growth at 6 uM after 24 to 72 hrs by cell proliferation-based assay
Procedure, shortened: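 Ptpn11 fl/fl and Ptpn11 +/+ MEFs, both Ade-Cre+, infected with adeno-Cre, then given 6 µM compound or DMSO. Growth measured at 24, 48 and 72 h by One Solution proliferation assay. SHP2 loss confirmed by immunoblot. Triplicates from one of three experiments.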

Activity [1]: 0.029 µM | Tm [2]: 47.2 °C | inhibition [3]: Dose-dependent effect | inhibition [4]: Dose-dependent effect | inhibition [5]: Active | Ratio IC50 [6]: > 2 | growth inhibition (GI) [7]: Active
Compound: CCOc1cc(O)c(C(=O)/C=C/c2ccc(Cl)cc2Cl)cc1CN1CCC=C(n2c(=O)[nH]c3ccccc32)C1
Activity (NCI-H661): Active
